# Sampled rows, rich in hits. Any-hit rate of the full collection: about 1.3%.
# Diaph inh CS: diaphorase inhibitors and chemical oxidizers, primary screen, counter-screen for diaphorase-coupled primary assays, biochemical, uHTS, resorufin fluorescence; diaphorase resazurin-to-resorufin fluorescence, NADH, 16 min; bacterial (C. kluyveri) enzyme, not human; 0.69% of 190,000 active; inhibition, % at 20 µM;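 active = primary screen inhibition at 20 µM above a set limit, cut at about 50% in these data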;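 note: plate controls were DMSO with full reaction for no effect and wells lacking NADH for full effect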
#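 Assay system – diaphorase enzyme from Clostridium kluyveri · Amount – diaphorase 0.14 U/mL (working solution) · Times – reaction incubation of 16 min at room temperature · Controls – No-NADH positive control and DMSO neutral control · Signal – resorufin fluorescence 544/590 nm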
# HKDC1 inhibitor: HKDC1 hexokinase inhibitors, primary screen, biochemical, fluorescence, uHTS; 0.16% of 340,000 active; inhibition, % at 20 µM; recombinant HKDC1, G6PDH/diaphorase resazurin coupled fluorescence; AID 493160, 2011;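 active = inhibition above about 35% when tested at 20 µM, limit read from the data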;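 note: plate controls were DMSO wells with enzyme for no effect and DMSO wells lacking enzyme for full effect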
# Target sequence (Q2TB90 whole entry, looked up): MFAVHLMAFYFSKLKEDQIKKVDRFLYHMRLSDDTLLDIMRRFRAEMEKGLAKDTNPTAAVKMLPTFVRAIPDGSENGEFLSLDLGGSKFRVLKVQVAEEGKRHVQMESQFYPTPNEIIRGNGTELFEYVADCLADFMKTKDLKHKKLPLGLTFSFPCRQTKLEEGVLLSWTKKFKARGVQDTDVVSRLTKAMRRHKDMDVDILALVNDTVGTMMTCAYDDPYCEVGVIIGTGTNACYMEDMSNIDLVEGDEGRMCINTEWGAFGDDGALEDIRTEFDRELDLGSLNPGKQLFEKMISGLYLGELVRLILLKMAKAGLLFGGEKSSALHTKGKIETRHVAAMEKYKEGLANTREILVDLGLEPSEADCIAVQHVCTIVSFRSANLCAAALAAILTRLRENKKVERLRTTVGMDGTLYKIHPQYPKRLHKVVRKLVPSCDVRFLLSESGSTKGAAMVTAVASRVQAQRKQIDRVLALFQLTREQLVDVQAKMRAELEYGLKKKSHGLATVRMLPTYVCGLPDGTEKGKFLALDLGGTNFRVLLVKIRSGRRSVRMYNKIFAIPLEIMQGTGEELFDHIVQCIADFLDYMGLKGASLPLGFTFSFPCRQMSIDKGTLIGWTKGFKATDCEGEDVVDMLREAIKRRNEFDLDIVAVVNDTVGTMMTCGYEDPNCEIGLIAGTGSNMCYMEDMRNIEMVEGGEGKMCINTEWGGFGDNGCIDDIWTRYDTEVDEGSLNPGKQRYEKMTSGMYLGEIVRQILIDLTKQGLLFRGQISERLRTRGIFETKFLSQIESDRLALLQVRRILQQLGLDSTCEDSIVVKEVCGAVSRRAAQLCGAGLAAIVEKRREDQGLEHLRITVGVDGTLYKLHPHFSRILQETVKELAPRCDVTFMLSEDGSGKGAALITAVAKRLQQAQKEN
#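 Assay system: in-house recombinant HK5 (HKDC1) enzyme. Input: HKDC1 at 5 µg/mL. Medium: Tris pH 8.0 buffer with MgCl2, Tween-20, BSA, BME. Dosing: single 20 µM dose. Schedule: 90 min reaction incubation at room temperature, dark. Signal: resazurin-to-resorufin fluorescence via G6PDH and diaphorase coupling, 525/613 nm. Controls: DMSO-enzyme wells negative, buffer-substituted wells positive.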
# G6PDH counter: L. mesenteroides G6PDH inhibitors, counter-screen for G6PDH-coupled screening assays, biochemical, Leuconostoc mesenteroides enzyme; Purified L. mesenteroides G6PDH, diaphorase/resazurin coupled fluorescence, 45 min; inhibition, % at 5 µM; 0.12% of 200,000 active; in the data active = inhibition above about 50%
# PfGluPho inh: PfG6PD enzyme inhibitors, primary screen, biochemical, fluorescence intensity, uHTS; inhibition, % at 20 µM; 0.78% of 350,000 active; glucose-6-phosphate dehydrogenase-6-phosphogluconolactonase (Plasmodium falciparum 3D7); PfGluPho enzyme, NADPH resazurin-diaphorase fluorescence;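 active = inhibition reaching at least a set limit at 20 µM in the primary screen, cut at about 59% in these data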;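 note: 0% = DMSO wells with substrate and 100% = DMSO wells lacking glucose-6-phosphate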
# PfG6PD confirm: PfG6PD inhibitors, hit retest, confirmation, biochemical, fluorescence intensity, single concentration. shares compounds with PfGluPho inh. recombinant PfGluPho, NADPH-diaphorase-resazurin fluorescence. inhibition, % at 20 µM. 34% of 2,400 active. AID 504753, 2011;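 active = inhibition of at least 50% at 20 µM in any single replicate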;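 note: 0% = DMSO with substrate and 100% = DMSO lacking glucose-6-phosphate substrate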
# Diaph ctr 10uM: diaphorase inhibitors and chemical oxidizers, confirmation, counter-screen for P. falciparum G6PD inhibitor project, biochemical, fluorescence intensity, 10 µM NADPH | shares compounds with PfGluPho inh | diaphorase-coupled resazurin reduction, NADPH 10 uM | inhibition, % at 20 µM | 39% of 820 active;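 active = average inhibition reaching 50% or more with the compound at 20 µM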;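 note: resorufin red fluorescence formed as diaphorase reduces resazurin using NADPH; 0% = DMSO with enzyme and 100% = DMSO without enzyme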
# Diaph ctr 30uM: diaphorase inhibitors and chemical oxidizers, confirmation, counter-screen for P. falciparum G6PD inhibitor project, biochemical, fluorescence intensity, 30 µM NADPH; shares compounds with PfGluPho inh; inhibition, % at 20 µM; 29% of 820 active; Diaphorase/resazurin coupled assay, resorufin fluorescence;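 active = inhibition averaging 50% or more, tested at 20 µM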;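 note: 0% = DMSO with enzyme and 100% = DMSO wells lacking diaphorase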
# * = called active by the depositor; x = no result given.
SMILES,Diaph inh CS,HKDC1 inhibitor,G6PDH counter,PfGluPho inh,PfG6PD confirm,Diaph ctr 10uM,Diaph ctr 30uM
Cc1cc(O)c(C(C)C)cc1N=Cc1ccccc1[N+](=O)[O-],x,21.3,x,100.9*,65.1*,40.9,11.6
COc1ccc(CCNc2nc(C)c(C(C)=O)s2)cc1OC,x,-12.1,x,61.0*,20.0,x,x
CC1(NC(=O)Nc2cccc(Br)c2)CCS(=O)(=O)C1 (configuration not stated),x,-8.1,x,15.6,x,x,x
CC1=CC(C)(C)NC(=S)N1c1cc(C)cc(C)c1,4.1,4.4,8.6,62.6*,23.0,x,x
C=CC1=C2C=C(C3CC3)N(C3CC3)C=C2C(=O)C(C)(OC(=O)c2ccco2)C1=O (configuration not stated),x,12.5,x,26.1,x,x,x
Cc1ccc(S(=O)(=O)NC(=O)Nc2ccc(N(C)C)cc2)cc1,x,9.0,x,73.3*,21.1,x,x
CS(=O)(=O)Nc1ccc2c(c1)[C@H]1C[C@H](CC(=O)NCc3cccc(F)c3)O[C@@H](CO)[C@H]1O2,x,x,x,0.1,x,x,x
CC1=C(C)C(=O)C(CCCCC#CCCCC#CCO)=C(C)C1=O,43.9,30.2,57.0*,89.4*,31.4,x,x
CCOC(=O)C1CCN(C(=O)C(CCSC)NC(=O)c2ccccc2OC)CC1 (configuration not stated),x,-5.8,x,0.1,x,x,x
COc1cc(N2C(=O)C=CC2=O)ccc1N1C(=O)C=CC1=O,x,1.6,x,120.9*,105.3*,-1.1,-17.5
O=C1c2ccccc2C(=O)c2c(Nc3ccc(CCO)cc3)ccc(O)c21,x,0.6,x,0.0,x,x,x
Cc1nn2cnnc2c(C)c1Cc1c(F)cccc1Cl,x,0.5,x,4.6,x,x,x
Cc1ccc(S(=O)(=O)SC/C=C/CSS(=O)(=O)c2ccc(C)cc2)cc1,x,-2.5,x,116.2*,65.6*,-20.6,-4.8
CC(=O)c1ccc(NC(=S)Nc2cccc3cnccc23)cc1,x,8.2,x,63.5*,-5.5,x,x
COc1ccccc1N(CC(=O)N/N=C/c1ccc(C(=O)O)cc1)S(=O)(=O)c1ccc(C)cc1,x,-4.2,x,13.7,x,x,x
C[C@@H]1CN([C@@H](C)CO)C(=O)c2cc(C#CC3CCCCC3)cnc2O[C@@H]1CN(C)S(=O)(=O)c1ccc(F)cc1,x,x,x,65.7*,9.7,x,x
CCO[C@H]1OC(C(=O)N2CCN(Cc3ccc4c(c3)OCO4)CC2)=C[C@@H](c2ccc3c(c2)OCO3)[C@@H]1CCCO,15.0,5.1,16.4,1.0,x,x,x
CCOc1ccc(C(C)NC(=S)NC2CCCCC2)cc1OCC (configuration not stated),12.7,7.4,6.3,6.2,x,x,x
Cc1ccc(-n2sc3cc(F)ccc3c2=O)c(C)c1,x,x,x,124.0*,104.4*,4.8,8.3
CC(c1ccccc1)c1nnc(NC(=O)c2ccc3c(c2)OCO3)s1 (configuration not stated),x,-5.5,x,21.7,x,x,x
CCOc1ccc2ccccc2c1/C=N/NC(=O)c1cc(C)[nH]n1,x,3.3,x,54.7,x,x,x
CC(=O)/C(N=Nc1cc2c(c([N+](=O)[O-])c1C)C(C)(C)CC2(C)C)=C(\C)O,x,4.0,x,12.1,x,x,x
Cc1cc2[nH]c3c(c[n+](C)c4ccccc34)c2cc1C,-45.0,-0.5,10.0,55.4,x,x,x
COc1ccc(-c2cn3cccc(C)c3n2)cc1F,17.2,-5.5,5.8,26.0,x,x,x
Cn1c(C(=O)Nc2ccc3c(c2)OCCO3)cc2sccc21,13.4,-6.1,-5.0,65.8*,18.1,x,x
c1ccc(CCNc2nc(-c3ccccn3)nc3ccccc23)cc1,x,-7.9,x,8.1,x,x,x
Cc1ccc(NNC(=O)Nc2ccc(Cl)cc2)nn1,x,1.8,x,68.1*,25.9,x,x

# Compound activity (PubChem)
